Test results as given in ChEMBL document CHEMBL2163342, “[18F](R)-5-chloro-1-(1-cyclopropyl-2-methoxyethyl)-3-(4-(2-fluoroethoxy)-2,5-dimethyl phenylamino)pyrazin-2(1H)-one: introduction of N3-phenylpyrazinones as potential CRF-R1 PET imaging agents” (Bioorg Med Chem Lett, 2012).

Legend:
Liver microsomes [1] = assay: Drug metabolism in human liver microsomes assessed as compound depletion per mg of protein at 3 uM; format: ADME, Microsome
In short: (§1)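 Liver microsomes (1 mg/ml protein) incubated with 3 µM compound and 1.3 mM NADPH at 37 °C in 100 mM sodium phosphate buffer, pH 7.4. Final solvent 0.015% DMSO, 0.985% acetonitrile. Stopped at 0 and 10 min, compound measured by LC/MS/MS. Reported as depletion rate, pmol/min/mg protein.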

Liver microsomes [2] = assay: Drug metabolism in rat liver microsomes assessed as compound depletion per mg of protein at 3 uM; format: ADME, Microsome; in short: as §1
[3] = Unbound fraction in rat plasma after 3 hrs by equilibrium dialysis method; format: ADME, cell-free
In short: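 Equilibrium dialysis of rat plasma spiked with compound against isotonic phosphate buffer, 3 h at 37 °C. Buffer and plasma concentrations measured by LC/MS/MS. Unbound fraction taken as the buffer/plasma concentration ratio.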

[4] = Octanol-phosphate buffer partition coefficient, log D of the compound at pH 7.4 by shake flask method; format: physicochemical
In short: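 Shake-flask method. Octanol and 25 mM phosphate buffer (pH ~7.4) mixed and allowed to saturate overnight. Compound (1.0 mg in 1 mL octanol) added to 50 mL octanol-saturated buffer, shaken intensely 30–40 min, then layers left to separate. Each layer analysed twice by HPLC.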

[5] = target: T1, Corticotropin-releasing factor receptor 1 (Rattus norvegicus, UniProt P35353); assay: Displacement of [125I]-o-CRF from CRFR1 in rat frontal cortex after 2 hrs by gamma counter; format: tissue-based
T1 sequence (P35353 whole entry): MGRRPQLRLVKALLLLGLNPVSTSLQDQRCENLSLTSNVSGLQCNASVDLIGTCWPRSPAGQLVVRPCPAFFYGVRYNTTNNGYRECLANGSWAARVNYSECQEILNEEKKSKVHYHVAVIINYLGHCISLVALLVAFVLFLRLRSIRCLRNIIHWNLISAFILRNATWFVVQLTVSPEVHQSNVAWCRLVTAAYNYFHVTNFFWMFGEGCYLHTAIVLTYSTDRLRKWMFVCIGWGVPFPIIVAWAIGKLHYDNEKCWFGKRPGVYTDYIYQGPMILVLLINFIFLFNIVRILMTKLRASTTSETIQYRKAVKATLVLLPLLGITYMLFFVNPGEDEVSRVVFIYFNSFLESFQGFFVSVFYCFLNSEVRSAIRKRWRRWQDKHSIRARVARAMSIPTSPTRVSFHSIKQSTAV
In short: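 Rat frontal cortex homogenate (25 µg/well), prepared in 50 mM HEPES pH 7.0, 10 mM MgCl2, 2 mM EGTA, protease inhibitors, 0.005% Triton X-100, bacitracin, 0.1% ovalbumin. Incubated with 150 pM [125I]-o-CRF and compounds for 2 h at 21 °C. Separated by rapid filtration on PEI-pretreated glass fiber filters, washed with ice-cold PBS/0.01% Triton X-100. Specific binding inhibition gives Ki.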

[6] = target: T2, Corticotropin-releasing factor receptor 1 (Rattus norvegicus) (UniProt P35353); assay: Binding affinity to CRFR1 in Sprague-Dawley rat cerebellum at 1.3 nM after 40 mins by autoradiography; conditions: tested as the 18F-labelled form
T2 sequence (whole entry): T1 sequence (P35353 whole entry)
In short: (§2)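 Fresh 20 µm-thick sagittal brain sections from adult male Sprague–Dawley rats. Sections were preincubated 10 min in 50 mM HEPES, 10 mM MgCl₂, […], pH 7.4, then incubated 40 min at 22–24 °C with 1.3 nM [¹⁸F]-radioligand (1.3 mCi/mL) in the same buffer. Slides were washed 2 min in ice-cold PBS (pH 7.4) and imaged by in vitro autoradiography.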

[7] = target: T2, Corticotropin-releasing factor receptor 1 (Rattus norvegicus); assay: Binding affinity to CRFR1 in Sprague-Dawley rat neocortex at 1.3 nM after 40 mins by autoradiography; conditions: tested as the 18F-labelled form; in short: as §2
Blood = assay: Drug uptake in rat blood measured at 15 and 60 mins; format: ADME, tissue-based; conditions: 1 h
In short: (§3)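 Whole-body biodistribution of the [18F]-labelled radioligand in rats, formulated in 10% EtOH/saline. Tissues sampled at 15 and 60 min post-dose. Activity expressed as average % injected dose per gram.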

Intestine = assay: Drug uptake in rat small intestine measured at 15 and 60 mins; format: ADME, tissue-based; conditions: in vivo, 1 h; in short: as §3
[8] = Drug uptake in rat tibia measured at 15 and 60 mins; format: ADME, tissue-based; conditions: in vivo, 1 h; in short: as §3
Brain [9] = assay: Drug uptake in rat brain measured at 15 and 60 mins; format: ADME, tissue-based; conditions: in vivo, 1 h; in short: as §3
Liver = assay: Drug uptake in rat liver measured at 15 and 60 mins; format: ADME, tissue-based; conditions: in vivo, 1 h; in short: as §3
Heart = assay: Drug uptake in rat heart measured at 15 and 60 mins; format: ADME, tissue-based; conditions: in vivo, 1 h; in short: as §3
Brain [10] = assay: Drug uptake in rat brain after 10 to 30 mins by microPET analysis; format: ADME, tissue-based; conditions: in vivo
In short: (§4)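 In vivo microPET imaging of rat head and neck after dosing with the [18F] radioligand. Brain uptake followed from the first 10 min through 30 min on sagittal images. Skull bone uptake checked for defluorination.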

Muscle tissue = assay: Drug uptake in rat muscle measured at 15 and 60 mins; format: ADME, tissue-based; conditions: in vivo, 1 h; in short: as §3
Spleen = assay: Drug uptake in rat spleen measured at 15 and 60 mins; format: ADME, tissue-based; conditions: in vivo, 1 h; in short: as §3
Brain [11] = assay: Drug uptake in rat brain up to 10 mins by microPET analysis; format: ADME, tissue-based; conditions: in vivo; in short: as §4
Lung = assay: Drug uptake in rat lung measured at 15 and 60 mins; format: ADME, tissue-based; conditions: in vivo, 1 h; in short: as §3
Kidney = assay: Drug uptake in rat kidney measured at 15 and 60 mins; format: ADME, tissue-based; conditions: in vivo, 1 h; in short: as §3
[12] = target: T3, Corticotropin-releasing factor receptor 1 (Homo sapiens, UniProt P34998); assay: Binding affinity to CRFR1 by autoradiography
T3 sequence (P34998 whole entry): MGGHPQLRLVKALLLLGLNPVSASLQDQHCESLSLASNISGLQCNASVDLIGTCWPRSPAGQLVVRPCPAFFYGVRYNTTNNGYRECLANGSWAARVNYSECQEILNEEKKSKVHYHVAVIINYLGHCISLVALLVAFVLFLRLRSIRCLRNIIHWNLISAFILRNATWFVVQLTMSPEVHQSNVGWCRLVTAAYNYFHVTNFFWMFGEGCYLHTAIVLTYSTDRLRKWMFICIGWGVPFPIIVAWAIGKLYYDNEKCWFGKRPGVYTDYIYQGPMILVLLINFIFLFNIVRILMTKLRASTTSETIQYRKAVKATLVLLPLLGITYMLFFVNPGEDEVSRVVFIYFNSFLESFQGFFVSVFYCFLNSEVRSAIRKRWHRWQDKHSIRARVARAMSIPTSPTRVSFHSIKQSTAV
In short: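 In vitro autoradiography on fresh 20 µm sagittal brain sections from adult male Sprague–Dawley rats. Sections preincubated 10 min in 50 mM HEPES, 10 mM MgCl2, EGTA, pH 7.4, then incubated with 1.3 nM [18F] radioligand at 22–24 °C for 40 min. Washed 2 min in ice-cold PBS, pH 7.4.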

[13] = Metabolic stability in baboon plasma assessed as compound remaining after 9 and 13 mins; format: ADME, cell-free; conditions: papio anubis, read-out: Stability

## COCC(COC)n1cc(Br)nc(Nc2c(C)cc(OCF)cc2C)c1=O
Liver microsomes [1]
  Drug metabolism: 0.22 pmol/min
Liver microsomes [2]
  Drug metabolism: 0.26 pmol/min
[3]
  fraction unbound at 3 h: 0.03
[4]
  logD: 2.9
[5]
  IC50: 4.3 nM

## COC[C@@H](C1CC1)n1cc(Cl)nc(Nc2cc(C)c(OCCF)cc2C)c1=O
Liver microsomes [1]
  Drug metabolism: 0.07 pmol/min
[6]
  Activity: 19%
Liver microsomes [2]
  Drug metabolism: 0.12 pmol/min
[4]
  logD: 3.7
[5]
  IC50: 2.4 nM
[7]
  Activity: 18%

## COC[C@@H](C1CC1)n1cc(Cl)nc(Nc2cc(C)c(OCC[18F])cc2C)c1=O
Blood
  Drug uptake: Active
Intestine
  Drug uptake: Active
[8]
  Drug uptake: Active
Brain [9]
  Drug uptake: Active
Liver
  Drug uptake: Active
Heart
  Drug uptake: Active
Brain [10]
  Drug uptake: Not Active
Muscle tissue
  Drug uptake: Active
Spleen
  Drug uptake: Active
Brain [11]
  Drug uptake: Active
Lung
  Drug uptake: Active
Kidney
  Drug uptake: Active

## COCC(COC)n1cc(Br)nc(Nc2c(C)cc(OC)cc2C)c1=O
[3]
  fraction unbound at 3 h: 0.03
[4]
  logD: 2.8
[5]
  IC50: 7.8 nM

## CCC(COC)n1nnc2c(Nc3ccc(O[11CH3])cc3C)nc(C)cc21 (centres undefined)
[12]
  Ki: 1.7 nM

## COCC(COC)n1cc(Cl)nc(Nc2c(Cl)cc(OC)cc2Cl)c1=O
Liver microsomes [1]
  Drug metabolism: 0.03 pmol/min
Liver microsomes [2]
  Drug metabolism: 0.17 pmol/min
[4]
  logD: 3.4
[5]
  IC50: 5 nM

## COC[C@@H](C1CC1)n1cc(Cl)nc(Nc2cc(C)c(OCF)cc2C)c1=O
[4]
  logD: 3.1
[5]
  IC50: 4.1 nM

## COC[C@@H](C)n1cc(Cl)nc(Nc2cc(C)c(OC)cc2C)c1=O
Liver microsomes [1]
  Drug metabolism: 0.06 pmol/min
Liver microsomes [2]
  Drug metabolism: 0.19 pmol/min
[4]
  logD: 3.4
[5]
  IC50: 0.88 nM

## COCCN(CCO[11CH3])Cc1cc(C)nc2c(-c3ccc(Cl)cc3Cl)c(C)nn12 [[11C]DMP-696]
[12]
  Ki: 1.7 nM
[13]
  remaining at 13 min: 50%

## CCCN(CCC)c1cc(C)nc2c(-c3ccc(N(C)[11CH3])nc3)c(C)nn12
[12]
  Ki: 1.7 nM
[13]
  remaining at 13 min: 50%

## COCC(COC)n1cc(Cl)nc(Nc2c(Cl)cc(OCF)cc2Cl)c1=O
[4]
  logD: 3.1
[5]
  IC50: 5.4 nM

## COCC(COC)n1cc(Br)nc(Nc2cc(C)c(OC)cc2C)c1=O
Liver microsomes [1]
  Drug metabolism: 0.07 pmol/min
Liver microsomes [2]
  Drug metabolism: 0.14 pmol/min
[4]
  logD: 3.8
[5]
  IC50: 0.68 nM

## COCCN(CCOC)c1nc(C)nc2c(-c3ccc([76Br])cc3Cl)c(C)nn12
[12]
  Ki: 2 nM

## COCC(COC)n1cc(Cl)nc(Nc2c(Cl)cc(OCCF)cc2Cl)c1=O
Liver microsomes [1]
  Drug metabolism: 0.07 pmol/min
Liver microsomes [2]
  Drug metabolism: 0.12 pmol/min
[4]
  logD: 3.1
[5]
  IC50: 210 nM

## COC[C@@H](C1CC1)n1cc(Cl)nc(Nc2cc(C)c(OC)cc2C)c1=O
Liver microsomes [1]
  Drug metabolism: 0.17 pmol/min
Liver microsomes [2]
  Drug metabolism: 0.23 pmol/min
